Test results: publication PMC7221417 (European journal of medicinal chemistry, 2020)

How the values were obtained:
[1] = Stability in DMSO; type: physicochemical; conditions: for free anastrozole observed in DMSO (1H NMR): 2 mM, 15 min
[2] = Qualitative solubility in water and organic solvents; type: physicochemical
[3] = test system: MCF7 cells (ER+ breast cancer); test: Sulforhodamine B; type: cell-based, human; conditions: for Selectivity index (SI): IC50 (MCF12A) / IC50 (MCF7)
[4] = test system: H295R cells (adrenocortical carcinoma); test: Sulforhodamine B; type: cell-based, human
[5] = test system: T47D cells (ER+ breast cancer); test: Sulforhodamine B; type: cell-based, human; conditions: for IC50: T47D
[6] = test system: MCF12A cells (non-cancerous breast); test: Sulforhodamine B; type: cell-based, human
[7] = target: T1, aromatase (CYP19) in H295R cells (Homo sapiens, UniProt P11511); test: Tritiated water-release assay of aromatase activity in H295R cells; type: cell-based
T1 sequence (P11511 1-503): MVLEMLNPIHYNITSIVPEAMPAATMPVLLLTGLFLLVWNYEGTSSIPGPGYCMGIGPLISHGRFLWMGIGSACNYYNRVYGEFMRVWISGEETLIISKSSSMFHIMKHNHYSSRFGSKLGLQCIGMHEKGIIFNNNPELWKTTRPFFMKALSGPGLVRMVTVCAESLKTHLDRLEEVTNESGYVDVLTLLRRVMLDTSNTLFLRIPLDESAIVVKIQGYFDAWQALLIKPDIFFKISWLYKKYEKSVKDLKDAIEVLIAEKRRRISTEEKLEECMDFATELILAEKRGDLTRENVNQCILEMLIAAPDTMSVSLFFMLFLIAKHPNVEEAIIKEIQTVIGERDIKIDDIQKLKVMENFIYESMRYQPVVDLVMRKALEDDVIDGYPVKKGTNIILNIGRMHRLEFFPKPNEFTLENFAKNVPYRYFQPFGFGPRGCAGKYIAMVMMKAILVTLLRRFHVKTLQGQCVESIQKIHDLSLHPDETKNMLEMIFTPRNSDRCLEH
Summary of the method: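 H295R cells were seeded at 100,000/well in DMEM/F-12 with Nu Serum and ITS for 24 h, then washed with PBS. They were incubated 1.5 h at 37 °C, 5% CO2, in phenol red-free DMEM/F-12 with 54nM 1β-3H-androstenedione plus test compound at 0.1, 1, 10, 100 nM. Released tritiated water was counted by liquid scintillation. Controls were cell-free blanks and 0.1% DMSO. Data are mean ± SD.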

[8] = test system: MDA-MB-231 cells (ER- / triple negative breast cancer); test: Sulforhodamine B; type: cell-based, human; conditions: for Selectivity index (SI): IC50 (MCF12A) / IC50 (MDA-MB-231)
[9] = test system: zebrafish (Danio rerio) embryos; conditions: concentrations far less than its IC50 value in human cancer cells; cited from earlier work
[10] = Stability in cell culture medium/DMSO; type: physicochemical; conditions: 10 μM, full DMEM/F12 medium (max 0.1% DMSO), 37 °C, 1.5 h, HPLC
Summary of the method: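 Test compound at 10 μM in DMEM/F12 (0.1% DMSO, from DMSO stock) was held 1.5 h at 37 °C. Released ligand was extracted into diethyl ether, then cleaned on silica with acetone. The residue was redissolved in acetone with 100 μM hydrocortisone as external standard. It was run on C18 UHPLC with a 13 min water/acetonitrile gradient at 2 mL/min, with UV detection, and quantified against standard curves. Three replicates.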

[11] = Solubility in culture medium/DMSO and water/DMSO by UV-Vis; type: physicochemical
Summary of the method: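 Test compound in phenol red-free DMEM-F12 (0.1% DMSO) at 0.01, 0.1, 1, 5, 10, 20 μM, and in water (max 0.5% DMSO) at 1, 5, 10, 15 μM. Each solution was passed through a 0.2 μm syringe filter, then absorbance at 350–370 nm was read on a plate reader. A linear concentration–absorbance relationship was taken to indicate solubility.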

[12] = test system: zebrafish (Danio rerio) embryos; test: Zebrafish embryo toxicity assay; type: in vivo; conditions: 0.1, 0.5, 1 μM; 24-96 hpf; vs untreated control
Summary of the method: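 Wild-type Danio rerio embryos were raised at 28.5 °C. From the 2- or 4-cell stage they were exposed in 5 mL fish medium to test compound at 0.1, 0.5, 1 μM (0.5% DMSO final). Medium was refreshed at 48 h. Mortality, gross morphology and hatching were scored by stereomicroscope every 24 h to 96 hpf, against an untreated control. Triplicates, 60 embryos per treatment from three crosses; mean ± SD.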

[13] = H295R, 48 h exposure, SRB assay
[14] = MCF12A (non-cancerous), 48 h exposure, SRB assay
[15] = MDA-MB-231, 48 h exposure, SRB assay

Compound: C1=CCCC=CCC1.CC(C)(C#N)c1cc(Cn2cncn2)cc(C(C)(C)C#N)c1.CC(C)(C#N)c1cc(Cn2cncn2)cc(C(C)(C)C#N)c1.[Cl-].[Cl-].[Ru+2] [Complex 1, RuCOD(ATZ)2Cl2]
- free anastrozole observed in DMSO (1H NMR) [1]: 25%

Compound: CC(C)(C#N)c1cc(Cn2cncn2)cc(C(C)(C)C#N)c1.CS(C)=O.[Cl-].[Cl-].[Cl-].[Cl-].[Na+].[Ru+3] [Complex 3, Na[trans-RuCl4ATZ(DMSO)]]
- solubility in water (qualitative) [2]: soluble in water

Compound: CC(C)(C#N)c1cc(Cn2cncn2)cc(C(C)(C)C#N)c1 [anastrozole, reference compound]
- IC50 ([3]; Homo sapiens, MCF7, 48 h): > 100 µM
- IC50 ([4]; Homo sapiens, NCI-H295R, 48 h): > 100 µM
- IC50 ([5]; Homo sapiens, 48 h): > 100 µM
- IC50 ([6]; Homo sapiens, MCF-12A, 48 h): > 100 µM
- inhibition at 0.01 µM ([7]; NCI-H295R, read-out: inhibition of aromatase activity): ~50%
- IC50 ([8]; Homo sapiens, MDA-MB-231, 48 h): > 100 µM

Compound: N.N.[Cl][Pt][Cl] [cisplatin]
- Selectivity index (SI) [3]: 2.12
- IC50 ([3]; MCF7, 48 h exposure, SRB assay): 20.1 µM
- IC50 [4, 13]: 86.5 µM
- IC50 ([5]; 48 h exposure, SRB assay): > 150 µM
- IC50 [6, 14]: 42.7 µM
- hatching rate of zebrafish embryos [9]: significant inhibition of hatching rate
- Selectivity index (SI) [8]: 1.32
- IC50 [8, 15]: 32.4 µM

Compound: RuCp(PPh3)2(ATZ)BF4 [Complex 2]
- released anastrozole in culture medium [10]: 4%
- Selectivity index (SI) [3]: 1.16
- IC50 ([3]; MCF7, 48 h exposure, SRB assay): 0.5 µM
- IC50 [4, 13]: 0.63 µM
- Selectivity index (SI) ([4]; IC50 (MCF12A) / IC50 (H295R)): 0.92
- Selectivity index (SI) ([5]; IC50 (MCF12A) / IC50 (T47D)): 1.81
- IC50 ([5]; 48 h exposure, SRB assay): 0.32 µM
- IC50 [6, 14]: 0.58 µM
- solubility in culture medium ([11]; full DMEM/F12 medium (0.1% DMSO)): ≥ 20 µM
- solubility in water ([11]; water (max 0.5% DMSO)): ≥ 15 µM
- aromatase inhibitory activity at higher concentrations ([7]; above 10 nM (tested up to 100 nM), 1.5 h, H295R cells): slight aromatase inhibitory activity
- inhibition of aromatase activity ([7]; up to 10 nM, 1.5 h, H295R cells): No significant inhibition
- free anastrozole observed in DMSO (1H NMR) [1]: 2%
- change of UV-Vis absorption spectrum in DMSO ([1]; over 1 h): No apparent change
- solubility in organic solvents (qualitative) [2]: soluble in acetone, alcohols and dimethyl sulfoxide (DMSO)
- solubility in water (qualitative) [2]: poorly soluble in water
- hatching delay of zebrafish embryos [12]: no apparent
- mortality of zebrafish embryos [12]: no apparent
- phenotype changes of zebrafish embryos [12]: no apparent
- Selectivity index (SI) [8]: 1.49
- IC50 [8, 15]: 0.39 µM
